According to ChEMBL document CHEMBL1159121, “Synthesis, in vitro structure-activity relationship, and in vivo studies of 2-arylthiazolidine-4-carboxylic acid amides as anticancer agents” (Bioorg Med Chem, 2010):
pIC50: −log10 of the molar value.

Experiments:
EKVX = assay: Growth inhibition of human EKVX cells; assay type: functional
COLO 205 = assay: Growth inhibition of human COLO205 cells; assay type: functional
TK-10 = assay: Growth inhibition of human TK10 cells; assay type: functional
SR = assay: Growth inhibition of human SR cells; assay type: functional
NCI-H460 = assay: Growth inhibition of human NCI-H460 cells; assay type: functional
HCC 2998 = assay: Growth inhibition of human HCC2998 cells; assay type: functional
HT-29 = assay: Growth inhibition of human HT-29 cells; assay type: functional
MDA-MB-435 = assay: Growth inhibition of human MDA-MB-435 cells; assay type: functional
SF-539 = assay: Growth inhibition of human SF539 cells; assay type: functional
ACHN = assay: Growth inhibition of human ACHN cells; assay type: functional
NCI-H226 = assay: Growth inhibition of human NCI-H226 cells; assay type: functional
SW-620 = assay: Growth inhibition of human SW620 cells; assay type: functional
RXF 393 = assay: Growth inhibition of human RXF393 cells; assay type: functional
LOX IMVI = assay: Growth inhibition of human LOXIMVI cells; assay type: functional
[1] = Antiproliferative activity against human WM164 cells after 48 hrs by SRB assay; assay type: functional, cell-based; conditions: WM164, 48 h
Outline: (§1)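 Melanoma lines and control fibroblasts grown at 37 °C, 5% CO2, then exposed to a wide concentration range for 48 h in round-bottom 96-well plates. Fixed with 10% TCA, stained with SRB, protein read at 560 nm. IC50 (50% growth inhibition versus untreated) obtained by nonlinear regression.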

HOP-62 = assay: Growth inhibition of human HOP62 cells; assay type: functional
CCRF-CEM = assay: Growth inhibition of human CCRF-CEM cells; assay type: functional
SNB-75 = assay: Growth inhibition of human SNB75 cells; assay type: functional
NCI-H322M = assay: Growth inhibition of human NCI-H322M cells; assay type: functional
SK-MEL-28 = assay: Growth inhibition of human SK-MEL-28 cells; assay type: functional
MOLT-4 = assay: Growth inhibition of human MOLT4 cells; assay type: functional
DU-145 = assay: Growth inhibition of human DU145 cells; assay type: functional
A498 = assay: Growth inhibition of human A498 cells; assay type: functional
UO-31 = assay: Growth inhibition of human UO31 cells; assay type: functional
OVCAR-4 = assay: Growth inhibition of human OVCAR4 cells; assay type: functional
NCI/ADR-RES = assay: Growth inhibition of human NCI/ADR-RES cells; assay type: functional
OVCAR-3 = assay: Growth inhibition of human OVCAR-3 cells; assay type: functional
BT-549 = assay: Growth inhibition of human BT549 cells; assay type: functional
RH7777 = assay: Cytotoxicity against rat RH7777 cells after 96 hrs by SRB assay; assay type: cell-based; conditions: RH7777, 96 h
Outline: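 Prostate lines in RPMI1640/10% FBS; RH7777 in DMEM/10% FBS. Cells TCA-fixed, stained with 0.4% SRB, absorbance read at 540 nm. IC50 from nonlinear regression of % survival against concentration.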

NCI-H522 = assay: Growth inhibition of human NCI-H522 cells; assay type: functional
SK-MEL-5 = assay: Growth inhibition of human SK-MEL-5 cells; assay type: functional
UACC-257 = assay: Growth inhibition of human UACC257 cells; assay type: functional
UACC-62 = assay: Growth inhibition of human UACC62 cells; assay type: functional
U-251 = assay: Growth inhibition of human U251 cells; assay type: functional
IGROV-1 = assay: Growth inhibition of human IGROV1 cells; assay type: functional
NCI-H23 = assay: Growth inhibition of human NCI-H23 cells; assay type: functional
[2] = Antiproliferative activity against mouse B16-F1 cells after 48 hrs by SRB assay; assay type: functional, cell-based; conditions: B16-F1, 48 h; outline: as §1
SNB-19 = assay: Growth inhibition of human SNB19 cells; assay type: functional
SK-OV-3 = assay: Growth inhibition of human SKOV3 cells; assay type: functional
HCT-15 = assay: Growth inhibition of human HCT15 cells; assay type: functional
PC-3 = assay: Growth inhibition of human PC3 cells; assay type: functional
[3] = read-out: LC50 (the source's name)

For `CCCCCCCCCCCCCCCCNC(=O)[C@@H]1CSC(c2ccc(NC(C)=O)cc2)N1` (mixture of isomers), the GI50 (EKVX) was 300 nM, the TGI (EKVX) was 880 nM and the CC50 (EKVX; [3]) was 4110 nM. The GI50 (COLO 205) was 1910 nM, the CC50 (COLO 205; [3]) was > 100000 nM and the GI50 (TK-10) was 650 nM. It also gave a TGI (TK-10) of 2110 nM, a CC50 (TK-10; [3]) of 5400 nM and a GI50 (SR) of 160 nM. The TGI (SR) was 350 nM, the CC50 (SR; [3]) was 810 nM and the GI50 (NCI-H460) was 190 nM. The TGI (NCI-H460) was 390 nM, the CC50 (NCI-H460; [3]) was 790 nM and the GI50 (HCC 2998) was 440 nM. It also gave a TGI (HCC 2998) of 1810 nM, a CC50 (HCC 2998; [3]) of 4580 nM and a GI50 (HT-29) of 230 nM. For the same molecule, the TGI (HT-29) was 480 nM, the CC50 (HT-29; [3]) was 1090 nM and the GI50 (MDA-MB-435) was 150 nM. The TGI (MDA-MB-435) was 300 nM, the CC50 (MDA-MB-435; [3]) was 600 nM and the GI50 (SF-539) was 260 nM. The TGI (SF-539) was 700 nM, the CC50 (SF-539; [3]) was 2810 nM and the GI50 (ACHN) was 210 nM. For the same molecule, the TGI (ACHN) was 470 nM, the CC50 (ACHN; [3]) was 1100 nM and the GI50 (NCI-H226) was 230 nM. For the same molecule, the TGI (NCI-H226) was 390 nM, the CC50 (NCI-H226; [3]) was 690 nM and the GI50 (SW-620) was 210 nM. For the same molecule, the TGI (SW-620) was 430 nM, the CC50 (SW-620; [3]) was 890 nM and the GI50 (RXF 393) was 200 nM. It also gave a TGI (RXF 393) of 350 nM, a CC50 (RXF 393; [3]) of 620 nM and a GI50 (LOX IMVI) of 140 nM. For the same molecule, the TGI (LOX IMVI) was 300 nM, the CC50 (LOX IMVI; [3]) was 830 nM and the pIC50 [1] was 5.96. It also gave a GI50 (HOP-62) of 200 nM, a TGI (HOP-62) of 380 nM and a CC50 (HOP-62; [3]) of 700 nM. For the same molecule, the GI50 (CCRF-CEM) was 120 nM, the TGI (CCRF-CEM) was 400 nM and the CC50 (CCRF-CEM; [3]) was 13000 nM. The GI50 (SNB-75) was 180 nM, the TGI (SNB-75) was 330 nM and the CC50 (SNB-75; [3]) was 580 nM. It also gave a GI50 (NCI-H322M) of 280 nM, a TGI (NCI-H322M) of 850 nM and a CC50 (NCI-H322M; [3]) of 3220 nM. For the same molecule, the GI50 (SK-MEL-28) was 130 nM, the TGI (SK-MEL-28) was 260 nM and the CC50 (SK-MEL-28; [3]) was 520 nM. It also gave a GI50 (MOLT-4) of 150 nM, a TGI (MOLT-4) of 340 nM and a CC50 (MOLT-4; [3]) of 790 nM. The GI50 (DU-145) was 270 nM, the TGI (DU-145) was 630 nM and the CC50 (DU-145; [3]) was 2150 nM. The GI50 (A498) was 940 nM, the TGI (A498) was 2200 nM and the CC50 (A498; [3]) was 4970 nM. It also gave a GI50 (UO-31) of 190 nM, a TGI (UO-31) of 340 nM and a CC50 (UO-31; [3]) of 6100 nM. The GI50 (OVCAR-4) was 230 nM, the TGI (OVCAR-4) was 490 nM and the CC50 (OVCAR-4; [3]) was 120 nM. It also gave a GI50 (NCI/ADR-RES) of 250 nM, a TGI (NCI/ADR-RES) of 520 nM and a CC50 (NCI/ADR-RES; [3]) of 170 nM. The GI50 (OVCAR-3) was 220 nM, the TGI (OVCAR-3) was 420 nM and the CC50 (OVCAR-3; [3]) was 790 nM. The GI50 (BT-549) was 180 nM, the TGI (BT-549) was 330 nM and the CC50 (BT-549; [3]) was 630 nM. The pIC50 (RH7777) was 5.17, the GI50 (NCI-H522) was 3810 nM and the TGI (NCI-H522) was 20700 nM. For the same molecule, the CC50 (NCI-H522; [3]) was > 100000 nM, the GI50 (SK-MEL-5) was 750 nM and the TGI (SK-MEL-5) was 2130 nM. The CC50 (SK-MEL-5; [3]) was 5130 nM, the GI50 (UACC-257) was 1480 nM and the TGI (UACC-257) was 3160 nM. The CC50 (UACC-257; [3]) was 6710 nM, the GI50 (UACC-62) was 1080 nM and the TGI (UACC-62) was 2330 nM. It also gave a CC50 (UACC-62; [3]) of 50200 nM, a GI50 (U-251) of 180 nM and a TGI (U-251) of 330 nM. The CC50 (U-251; [3]) was 620 nM, the GI50 (IGROV-1) was 170 nM and the TGI (IGROV-1) was 340 nM. For the same molecule, the CC50 (IGROV-1; [3]) was 650 nM, the GI50 (NCI-H23) was 320 nM and the TGI (NCI-H23) was 1050 nM. The CC50 (NCI-H23; [3]) was 4860 nM, the pIC50 [2] was 5.66 and the GI50 (SNB-19) was 190 nM. It also gave a TGI (SNB-19) of 400 nM, a CC50 (SNB-19; [3]) of 820 nM and a GI50 (SK-OV-3) of 380 nM. The TGI (SK-OV-3) was 1130 nM, the CC50 (SK-OV-3; [3]) was 3480 nM and the GI50 (HCT-15) was 1000 nM. The TGI (HCT-15) was 3220 nM, the CC50 (HCT-15; [3]) was 11900 nM and the GI50 (PC-3) was 170 nM. The TGI (PC-3) was 340 nM and the CC50 (PC-3; [3]) was 640 nM.
